{"data": "Assay results gathered from unrelated publications", "cell line": "MCF7", "effect on": "cell growth or viability", "note": "Protocols differ between the studies behind these lines."}
{"SMILES": "CC/C(=C(\\c1ccccc1)c1ccc(OCCN(C)C)cc1)c1ccccc1", "method": "ATP luminescence", "time": "72 h", "measurement": "EC90", "value": "32.2 µM"}
{"SMILES": "COc1cc(C(CC(=O)c2ccc(C)cc2)NCCc2ccc(O)c(O)c2)ccc1O (centres unmarked)", "method": "MTT", "measurement": "TGI", "value": "10.1 µM"}
{"SMILES": "CCOc1cc(-c2nc3ccc(C)cc3[nH]2)ccc1O", "method": "MTT", "time": "48 h", "measurement": "IC50", "value": "54.9 µM"}
{"SMILES": "COc1ccc(C(=O)/C=C/c2cccc(Cl)c2)cc1S(N)(=O)=O", "method": "SRB", "tested at": "10 µM", "measurement": "inhibition", "value": "167%"}
{"SMILES": "COc1cccc2c1C(=O)c1c(O)c3c(c(O)c1C2=O)C[C@@](O)(C(=O)CO)C[C@@H]3O[C@H]1C[C@H](N)[C@H](O)[C@H](C)O1", "method": "MTT", "time": "48 h", "measurement": "IC50", "value": "0.09 µM"}
{"SMILES": "c1ccc2[nH]c(-c3ccncc3)nc2c1", "method": "MTT", "time": "48 h", "measurement": "IC50", "value": "> 100 µM"}
{"SMILES": "COc1ccc(C(=O)/C=C/c2cccc3ccccc23)cc1S(N)(=O)=O", "method": "SRB", "tested at": "10 µM", "measurement": "inhibition", "value": "160%"}
{"SMILES": "COc1ccc(Cc2nc(/N=C3\\NC(=O)N(C)C3=O)n(C)c2Cc2ccc(O)cc2)cc1", "measurement": "EC50", "value": "5.9 µM"}
{"SMILES": "Clc1ccc(-c2nc3ccccc3n2Cc2ccccc2)cc1", "method": "MTT", "measurement": "IC50", "value": "40.2 µM"}
{"SMILES": "COc1cc(C(CC(=O)c2ccc([N+](=O)[O-])cc2)NCCc2ccc(O)c(O)c2)ccc1O (centres unmarked)", "method": "MTT", "measurement": "TGI", "value": "0.29 µM"}
{"SMILES": "Clc1ccc(-c2nc3ccccc3n2Cc2ccccc2)cc1Cl", "method": "MTT", "measurement": "IC50", "value": "62.4 µM"}
{"SMILES": "COc1ccc(C(=O)/C=C/c2ccc3ccccc3c2)cc1S(N)(=O)=O", "method": "SRB", "tested at": "10 µM", "measurement": "inhibition", "value": "175%"}
{"SMILES": "COc1cc(CNC(=O)C[C@H](C)CCC=C(C)C)ccc1OCc1cn(-c2ccc(Cl)cc2)nn1", "method": "SRB", "tested at": "10 µM", "measurement": "inhibition", "value": "34%"}
{"SMILES": "CCOCCOCCOCCNC(=S)NCCCC[C@H](NS(C)(=O)=O)C(=O)N[C@@H](C)C(=O)N[C@@H](CCCNC(=N)N)C(N)=O", "method": "MTT", "time": "72 h", "measurement": "EC50", "value": "> 100 µM"}
{"SMILES": "Cc1ccc2nc(-c3ccc([N+](=O)[O-])cc3)[nH]c2c1", "method": "MTT", "time": "48 h", "measurement": "IC50", "value": "10.5 µM"}
{"SMILES": "COc1cccc2c1C(=O)c1c(O)c3c(c(O)c1C2=O)C[C@@](O)(C(=O)CO)C[C@@H]3O[C@H]1C[C@H](N)[C@H](O)[C@H](C)O1", "method": "SRB", "measurement": "IC50", "value": "0.06 µM"}
{"SMILES": "COc1cc(C(CC(C)=O)NCCc2ccc(O)c(O)c2)ccc1O (centres unmarked)", "method": "MTT", "measurement": "TGI", "value": "46.2 µM"}
{"SMILES": "CCCCCCCCCCCCNC(=S)NCCCC[C@H](NS(C)(=O)=O)C(=O)N[C@@H](C)C(=O)N[C@@H](CCCNC(=N)N)C(N)=O", "method": "MTT", "time": "72 h", "measurement": "EC50", "value": "63.7 to 84.3 µM"}
{"SMILES": "COc1ccc(C(=O)/C=C/c2c(F)cccc2Cl)cc1S(N)(=O)=O", "method": "SRB", "tested at": "10 µM", "measurement": "inhibition", "value": "105%"}
{"SMILES": "Cc1ccc2nc(-c3ccc4c(c3)OCO4)[nH]c2c1", "method": "MTT", "time": "48 h", "measurement": "IC50", "value": "> 100 µM"}
{"SMILES": "CC(C)c1cnn2c(NCc3ccccc3)cc(NC[C@H]3CCNC[C@@H]3O)nc12", "tested at": "0.1 µM", "time": "9 days", "measurement": "inhibition", "value": "~50%"}
{"SMILES": "C=CCn1c(-c2ccc(OC)c(OC)c2)nc2ccccc21", "method": "MTT", "measurement": "IC50", "value": "37 µM"}
{"SMILES": "COc1ccc(C(=O)/C=C/c2ccccc2Cl)cc1S(N)(=O)=O", "method": "SRB", "tested at": "10 µM", "measurement": "inhibition", "value": "4%"}
{"SMILES": "Clc1ccc(-c2nc3ccccc3[nH]2)c(Cl)c1", "method": "MTT", "time": "48 h", "measurement": "IC50", "value": "55.8 µM"}
{"SMILES": "CCCCCCCCCCCCNC(=O)NCCCC[C@H](NS(C)(=O)=O)C(=O)N[C@H](C)C(=O)N[C@@H](CCCNC(=N)N)C(N)=O", "method": "MTT", "time": "72 h", "measurement": "EC50", "value": "69.2 to 78.9 µM"}
{"SMILES": "COc1ccc(C(=O)/C=C/c2cccnc2)cc1S(N)(=O)=O", "method": "SRB", "tested at": "10 µM", "measurement": "inhibition", "value": "93%"}
{"SMILES": "C[C@]12CC[C@@H]3c4ccc(O)cc4CC[C@H]3[C@@H]1CC[C@@H]2O", "method": "ATP luminescence", "time": "72 h", "measurement": "EC90", "value": "53.5 µM"}
{"SMILES": "COc1ccccc1/C=C/C(=O)c1ccc(OC)c(S(N)(=O)=O)c1", "method": "SRB", "tested at": "10 µM", "measurement": "inhibition", "value": "92%"}
{"SMILES": "COc1cccc2c1C(=O)c1c(O)c3c(c(O)c1C2=O)C[C@@](O)(C(=O)CO)C[C@@H]3O[C@H]1C[C@H](N)[C@H](O)[C@H](C)O1", "method": "MTT", "measurement": "TGI", "value": "0.21 µM"}
